# Measured values from ChEMBL document CHEMBL3244241, “Synthesis of cephalotaxine esters and correlation of their structures with antitumor activity” (J Med Chem, 1977).
# Activity calls are given as the source filed them. The rule behind the calls is not given here.
# What was measured:
# Mus musculus [1] = test: Toxicity in DBA/2 mouse allografted with mouse P388 cells assessed as change in body weight at 9 mg/kg/day, ip for 9 days compound administered through water+alcohol vehicle; format: organism-based; parameters: route intraperitoneal; conditions: in vivo, 216 h
# P388 [2] = test: Antitumor activity against mouse P388 cells allografted in DBA/2 mouse assessed as host survival at 9 mg/kg/day, ip for 9 days compound administered through water+alcohol vehicle relative to control; format: functional; conditions: route intraperitoneal
# Procedure, shortened: (§1)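 P388 lymphocytic leukemia in DBA/2 mice. Dosing was one intraperitoneal injection per day for 9 days in the vehicle stated. […] Duplicate tests were run for some doses.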
# Mus musculus [3] = test: Toxicity in DBA/2 mouse allografted with mouse P388 cells assessed as change in body weight at 4 mg/kg/day, ip for 9 days compound administered through saline vehicle; format: organism-based; parameters: route intraperitoneal; conditions: in vivo, 216 h
# P388 [4] = test: Antitumor activity against mouse P388 cells allografted in DBA/2 mouse assessed as host survival at 4 mg/kg/day, ip for 9 days compound administered through saline vehicle relative to control; format: functional; conditions: route intraperitoneal; procedure, shortened: as §1
# P388 [5] = test: Antitumor activity against mouse P388 cells allografted in DBA/2 mouse assessed as host survival at 20 mg/kg/day, ip for 9 days compound administered through water+alcohol+acetone vehicle relative to control; format: functional; conditions: route intraperitoneal; procedure, shortened: as §1
# Mus musculus [6] = test: Toxicity in DBA/2 mouse allografted with mouse P388 cells assessed as change in body weight at 20 mg/kg/day, ip for 9 days compound administered through water+alcohol+acetone vehicle; format: organism-based; parameters: route intraperitoneal; conditions: in vivo, 216 h
# Procedure, shortened: (§2)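 DBA/2 mice bearing P388 lymphocytic leukemia received one intraperitoneal injection per day for 9 days, given in the vehicle named for each test (water/alcohol-based, saline or saline + Tween 80). Toxicity was noted during dosing alongside survival scoring (T/C, treated versus control mean survival time).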
# Mus musculus [7] = test: Toxicity in DBA/2 mouse allografted with mouse P388 cells assessed as change in body weight at 10 mg/kg/day, ip for 9 days compound administered through water+alcohol+acetone vehicle; format: organism-based; parameters: route intraperitoneal; conditions: in vivo, 216 h; procedure, shortened: as §2
# P388 [8] = test: Antitumor activity against mouse P388 cells allografted in DBA/2 mouse assessed as host survival at 1.9 mg/kg/day, ip for 9 days compound administered through water+alcohol vehicle relative to control; format: functional; conditions: route intraperitoneal; procedure, shortened: as §1
# P388 [9] = test: Antitumor activity against mouse P388 cells allografted in DBA/2 mouse assessed as host survival at 4.4 mg/kg/day, ip for 9 days compound administered through water+alcohol vehicle relative to control; format: functional; conditions: route intraperitoneal; procedure, shortened: as §1
# P388 [10] = test: Antitumor activity against mouse P388 cells allografted in DBA/2 mouse assessed as host survival at 80 mg/kg/day, ip for 9 days compound administered through water+alcohol+acetone vehicle relative to control; format: functional; conditions: route intraperitoneal; procedure, shortened: as §1
# Mus musculus [11] = test: Toxicity in DBA/2 mouse allografted with mouse P388 cells assessed as change in body weight at 4.4 mg/kg/day, ip for 9 days compound administered through water+alcohol vehicle; format: organism-based; parameters: route intraperitoneal; conditions: in vivo, 216 h; procedure, shortened: as §2
# Mus musculus [12] = test: Toxicity in DBA/2 mouse allografted with mouse P388 cells assessed as change in body weight at 40 mg/kg/day, ip for 9 days compound administered through water+alcohol+acetone vehicle; format: organism-based; parameters: route intraperitoneal; conditions: in vivo, 216 h; procedure, shortened: as §2
# P388 [13] = test: Antitumor activity against mouse P388 cells allografted in DBA/2 mouse assessed as host survival at 10 mg/kg/day, ip for 9 days compound administered through water+alcohol+acetone vehicle relative to control; format: functional; conditions: route intraperitoneal; procedure, shortened: as §1
# Mus musculus [14] = test: Toxicity in DBA/2 mouse allografted with mouse P388 cells assessed as change in body weight at 80 mg/kg/day, ip for 9 days compound administered through water+alcohol+acetone vehicle; format: organism-based; parameters: route intraperitoneal; conditions: in vivo, 216 h; procedure, shortened: as §2
# P388 [15] = test: Antitumor activity against mouse P388 cells allografted in DBA/2 mouse assessed as host survival at 40 mg/kg/day, ip for 9 days compound administered through water+alcohol+acetone vehicle relative to control; format: functional; conditions: route intraperitoneal; procedure, shortened: as §1
# Mus musculus [16] = test: Toxicity in DBA/2 mouse allografted with mouse P388 cells assessed as change in body weight at 1.9 mg/kg/day, ip for 9 days compound administered through water+alcohol vehicle; format: organism-based; parameters: route intraperitoneal; conditions: in vivo, 216 h; procedure, shortened: as §2
# P388 [17] = test: Antitumor activity against mouse P388 cells allografted in ip dosed DBA/2 mouse administered for 9 days; format: functional, organism-based
# Procedure, shortened: (§3)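 P388 lymphocytic leukemia in DBA/2 mice; one intraperitoneal injection per day for 9 days. […] Injection vehicles were water + alcohol, saline + Tween 80, or aqueous 0.5% citric acid. Some tests were duplicated, and 30-day cures were recorded.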
# P388 [18] = test: Antitumor activity against mouse P388 cells allografted in DBA/2 mouse assessed as host survival at 8.8 mg/kg/day, ip for 9 days compound administered through water+alcohol vehicle relative to control; format: functional; conditions: route intraperitoneal; procedure, shortened: as §1
# P388 [19] = test: Antitumor activity against mouse P388 cells allografted in DBA/2 mouse assessed as host survival at 20 mg/kg/day, ip for 9 days compound administered through water+alcohol vehicle relative to control; format: functional; conditions: route intraperitoneal; procedure, shortened: as §1
# Mus musculus [20] = test: Toxicity in DBA/2 mouse allografted with mouse P388 cells assessed as change in body weight at 20 mg/kg/day, ip for 9 days compound administered through water+alcohol vehicle; format: organism-based; parameters: route intraperitoneal; conditions: in vivo, 216 h; procedure, shortened: as §2
# Mus musculus [21] = test: Toxicity in DBA/2 mouse allografted with mouse P388 cells assessed as change in body weight at 160 mg/kg/day, ip for 9 days compound administered through water+alcohol vehicle; format: organism-based; parameters: route intraperitoneal; conditions: in vivo, 216 h; procedure, shortened: as §2
# Mus musculus [22] = test: Toxicity in DBA/2 mouse allografted with mouse P388 cells assessed as change in body weight at 13 mg/kg/day, ip for 9 days compound administered through water+alcohol vehicle; format: organism-based; parameters: route intraperitoneal; conditions: in vivo, 216 h; procedure, shortened: as §2
# P388 [23] = test: Antitumor activity against mouse P388 cells allografted in DBA/2 mouse assessed as host survival at 160 mg/kg/day, ip for 9 days compound administered through water+alcohol vehicle relative to control; format: functional; conditions: route intraperitoneal; procedure, shortened: as §1
# P388 [24] = test: Antitumor activity against mouse P388 cells allografted in DBA/2 mouse assessed as host survival at 20 mg/kg/day, ip for 9 days compound administered through 0.5% citric acid vehicle; format: functional, organism-based; procedure, shortened: as §3
# Mus musculus [25] = test: Toxicity in DBA/2 mouse allografted with mouse P388 cells assessed as change in body weight at 40 mg/kg/day, ip for 9 days compound administered through water+alcohol vehicle; format: organism-based; parameters: route intraperitoneal; conditions: in vivo, 216 h; procedure, shortened: as §2
# P388 [26] = test: Antitumor activity against mouse P388 cells allografted in DBA/2 mouse assessed as host survival at 80 mg/kg/day, ip for 9 days compound administered through water+alcohol vehicle relative to control; format: functional; conditions: route intraperitoneal; procedure, shortened: as §1
# Mus musculus [27] = test: Toxicity in DBA/2 mouse allografted with mouse P388 cells assessed as change in body weight at 320 mg/kg/day, ip for 9 days compound administered through water+alcohol vehicle; format: organism-based; parameters: route intraperitoneal; conditions: in vivo, 216 h; procedure, shortened: as §2
# P388 [28] = test: Antitumor activity against mouse P388 cells allografted in DBA/2 mouse assessed as host survival at 320 mg/kg/day, ip for 9 days compound administered through water+alcohol vehicle relative to control; format: functional; conditions: route intraperitoneal; procedure, shortened: as §1
# P388 [29] = test: Antitumor activity against mouse P388 cells allografted in DBA/2 mouse assessed as host survival at 13 mg/kg/day, ip for 9 days compound administered through water+alcohol vehicle relative to control; format: functional; conditions: route intraperitoneal; procedure, shortened: as §1
# Mus musculus [30] = test: Toxicity in DBA/2 mouse allografted with mouse P388 cells assessed as change in body weight at 8.8 mg/kg/day, ip for 9 days compound administered through water+alcohol vehicle; format: organism-based; parameters: route intraperitoneal; conditions: in vivo, 216 h; procedure, shortened: as §2
# P388 [31] = test: Antitumor activity against mouse P388 cells allografted in DBA/2 mouse assessed as host survival at 40 mg/kg/day, ip for 9 days compound administered through water+alcohol vehicle relative to control; format: functional; conditions: route intraperitoneal; procedure, shortened: as §1
# Mus musculus [32] = test: Toxicity in DBA/2 mouse allografted with mouse P388 cells assessed as change in body weight at 80 mg/kg/day, ip for 9 days compound administered through water+alcohol vehicle; format: organism-based; parameters: route intraperitoneal; conditions: in vivo, 216 h; procedure, shortened: as §2
# P388 [33] = test: Antitumor activity against mouse P388 cells allografted in DBA/2 mouse assessed as host survival at 20 mg/kg/day, ip for 9 days compound administered through saline+Tween 80 vehicle relative to control; format: functional; conditions: route intraperitoneal; procedure, shortened: as §1
# Mus musculus [34] = test: Toxicity in DBA/2 mouse allografted with mouse P388 cells assessed as change in body weight at 20 mg/kg/day, ip for 9 days compound administered through saline+Tween 80 vehicle; format: organism-based; parameters: route intraperitoneal; conditions: in vivo, 216 h; procedure, shortened: as §2
smiles,measurement,setting,value
COC(=O)C[C@@](O)(CCC(C)C)C(=O)O[C@@H]1C(OC)=C[C@]23CCCN2CCc2cc4c(cc2[C@H]13)OCO4,Activity,Mus musculus [1],-2.2 g
same,T/C,P388 [2],131%
same,Activity,Mus musculus [3],0.5 g
same,T/C,P388 [4],150%
COC(=O)/C=C/C(=O)O[C@@H]1C(OC)=C[C@]23CCCN2CCc2cc4c(cc2[C@H]13)OCO4,T/C,P388 [5],125%
same,Activity,Mus musculus [6],-1 g
same,Activity,Mus musculus [7],-1.2 g
same,T/C,P388 [8],134%
same,T/C,P388 [9],147%
same,T/C,P388 [10],145%
same,Activity,Mus musculus [11],-1.5 g
same,Activity,Mus musculus [12],-0.9 g
same,T/C,P388 [13],136%
same,Activity,Mus musculus [14],-0.7 g
same,T/C,P388 [15],134%
same,Activity,Mus musculus [16],0.5 g
COC(=O)/C=C(\C)C(=O)O[C@@H]1C(OC)=C[C@]23CCCN2CCc2cc4c(cc2[C@H]13)OCO4,Activity,P388 [17],inactive
COC1=C[C@]23CCCN2CCc2cc4c(cc2[C@@H]3[C@@H]1OC(=O)OCC(Cl)(Cl)Cl)OCO4,T/C,P388 [18],170%
same,T/C,P388 [19],128%
same,Activity,Mus musculus [20],-2.7 g
same,Activity,Mus musculus [21],-0.9 g
same,Activity,Mus musculus [22],-0.5 g
same,T/C,P388 [23],155%
same,Activity,P388 [24],inactive
same,Activity,Mus musculus [25],-0.4 g
same,T/C,P388 [26],160%
same,Activity,Mus musculus [27],-1 g
same,T/C,P388 [28],172%
same,T/C,P388 [29],138%
same,Activity,Mus musculus [30],-0.3 g
same,T/C,P388 [31],140%
same,Activity,Mus musculus [32],-1.3 g
CCC(C)(OC(=O)OCC(Cl)(Cl)Cl)C(=O)O[C@@H]1C(OC)=C[C@]23CCCN2CCc2cc4c(cc2[C@H]13)OCO4 (stereo partly specified),Activity,P388 [17],inactive
COC1=C[C@]23CCCN2CCc2cc4c(cc2[C@@H]3[C@@H]1OC(=O)OCc1ccccc1)OCO4,Activity,P388 [17],inactive
CCOC(=O)C(=O)O[C@@H]1C(OC)=C[C@]23CCCN2CCc2cc4c(cc2[C@H]13)OCO4,T/C,P388 [19],135%
same,Activity,Mus musculus [20],-0.2 g
same,T/C,P388 [33],129%
same,Activity,Mus musculus [22],-0.8 g
same,Activity,P388 [24],inactive
same,Activity,Mus musculus [34],-0.1 g
same,T/C,P388 [29],154%
